Assay results taken from ChEMBL document CHEMBL1122650, “Synthesis and central nervous system properties of 2-[(alkoxycarbonyl)amino]-4(5)-phenyl-2-imidazolines” (J Med Chem, 1984).
Values belong to the molecule of their own block, whether it stands above or below them. The source made the active and inactive calls. The rule behind the calls is not given here.

Experiments:
Mus musculus [1] = species: Mus musculus; assay: Mouse behavior activity was determined;D= Depressant; assay type: functional, organism-based
Method in brief: (§1)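 Male Simonsen (ICR) fBR mice, 18-24 g, groups of three, given 3, 10, 30, 100, 300 or 1000 mg/kg ip as aqueous solution and observed for behavioral profile; deaths followed up to 7 days.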

Mus musculus [2] = species: Mus musculus; assay: Evaluated for antagonism of reserpine induced hypothermia;I= Inactive; assay type: functional, organism-based
Method in brief: (§2)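 Male HLa (ICR) BR mice, 18-24 g, in groups of eight; reserpine 5 mg/kg ip given 2 h before oral test compound as aqueous solution. Rectal temperature taken hourly; 1-4-h hypothermia assessed by analysis of variance.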

Mus musculus [3] = species: Mus musculus; assay: Compound was evaluated for maximal electroshock antagonism (MES) against mice; assay type: functional
Method in brief: (§3)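 Male HLa (ICR) BR mice, groups of eight to ten, dosed ip (aqueous solution) 15 min before transcorneal electroshock (50 mA, 0.2 s). End point: abolition of tonic hind-limb extension; quantal ED50 by Litchfield-Wilcoxon.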

[4] = Lethal dose in mouse, in groups of ten; assay type: toxicity, organism-based; conditions: in vivo
[5] = HPLC capacity factor (k'); assay type: ADME
Mus musculus [6] = species: Mus musculus; assay: Righting ability was determined in mice […] rapid rolling (aroused); assay type: functional
Method in brief: (§4)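 Male Simonsen (ICR) fBR mice, 18-24 g, groups of ten, dosed with aqueous compound. Righting ability checked before (unaroused) and after (aroused) rapid rolling in the hand; ED50 by Litchfield-Wilcoxon method.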

Mus musculus [7] = species: Mus musculus; assay: Righting ability was determined in mice before rapid rolling (unaroused); assay type: functional; method in brief: as §4
Mus musculus [8] = species: Mus musculus; assay: Compound was evaluated for maximal electroshock antagonism (MES) against mice; Inactive; assay type: functional, organism-based; method in brief: as §3
Mus musculus [9] = species: Mus musculus; assay: Mouse behavior activity was determined; Dwk=Depressant Weak; assay type: functional, organism-based; method in brief: as §1
Mus musculus [10] = species: Mus musculus; assay: Evaluated for antagonism of reserpine induced hypothermia; assay type: functional; method in brief: as §2
Mus musculus [11] = assay: Evaluated in vivo for reserpine hypothermia after oral administration in mouse. Minimum active dose was reported; Inactive; assay type: functional, organism-based; method in brief: as §2
Mus musculus [12] = assay: Reserpine hypothermia antagonism in mouse administered perorally with 5 mg/kg of reserpine 2 hour prior to test compound administration; assay type: functional; conditions: route oral
Rattus norvegicus [13] = species: Rattus norvegicus; assay: Inhibition of the 5-HT [14C]5-HT uptake by rat brain slices In vitro; assay type: functional
Method in brief: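 Rat cerebral cortex slices, 5 mg tissue per mL Krebs-Henseleit buffer, incubated at 37 °C with [3H]NE or [14C]5-HT; blanks at 4 °C, undosed controls. Stopped after 20 min by filtration; slice radioactivity counted; IC50 from linear regression of uptake inhibition.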

Mus musculus [14] = species: Mus musculus; assay: Inhibition of radioactive NE [3H]norepinephrine uptake into mouse heart; assay type: functional
Method in brief: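 Mice dosed ip (aqueous solution) before iv [3H]NE; hearts removed 3 h after label, washed, weighed, dissolved in Protosol and counted as dpm per mg tissue. Dose-response from linear regression.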

Rattus norvegicus [15] = species: Rattus norvegicus; assay: Inhibition of the NE [3H]Norepinephrine uptake by rat brain slices In vitro; assay type: functional
Mus musculus [16] = species: Mus musculus; assay: Mouse behavior activity was determined; S-D=Stimulant-Depressant; assay type: functional, organism-based; method in brief: as §1
Mus musculus [17] = species: Mus musculus; assay: Righting ability was determined in mice after rapid rolling (aroused); assay type: functional; method in brief: as §4
Mus musculus [18] = species: Mus musculus; assay: Mouse behavior activity was determined; Dwk= Depressant Weak.; assay type: functional, organism-based; method in brief: as §1

Structure (SMILES): CCOC(=O)NC1=NC(c2cccc(C)c2C)CN1C (configuration not stated)
- Mouse behavior activity (Mus musculus [1]): Depressant
- HYPO (Mus musculus [2]): inactive
- ED50 (Mus musculus [3]): 70 mg/kg
- LD50 [4]: 300 mg/kg
- Log k' [5]: 1.02
- Loss of righting reflex (Mus musculus [6]): 66 mg/kg
- Loss of righting reflex (Mus musculus [7]): 41 mg/kg

- Log k' [5]: 0.12
Structure (SMILES): COC(=O)NC1=NC(Cc2ccccc2)CN1 (configuration not stated)

Structure (SMILES): COC(=O)NC1=NCC2c3ccccc3CCN12 (configuration not stated)
- Mouse behavior activity (Mus musculus [1]): Depressant
- LD50 [4]: 200 mg/kg

Structure (SMILES): COC(=O)NC1=NC(C)(c2ccccc2)CN1 (configuration not stated)
- ED50 (Mus musculus [8]): inactive

Structure (SMILES): COC(=O)NC1=NC(c2cc(C)ccc2C)CN1 (configuration not stated)
- HYPO (Mus musculus [2]): inactive
- ED50 (Mus musculus [3]): ~100 mg/kg
- LD50 [4]: 700 mg/kg
- Log k' [5]: 0.58
- Mouse behavior activity (Mus musculus [9]): Depressant - weak

Structure (SMILES): CCN1CC(c2ccccc2)N=C1NC(=O)OC (configuration not stated)
- Mouse behavior activity (Mus musculus [1]): Depressant
- ED50 (Mus musculus [3]): 66 mg/kg
- LD50 [4]: 117 mg/kg
- Log k' [5]: 0.39
- Loss of righting reflex (Mus musculus [7]): 84 mg/kg

Structure (SMILES): COC(=O)NC1=NC(c2ccc(C(F)(F)F)cc2)CN1 (configuration not stated)
- HYPO (Mus musculus [10]): >20 mg/kg
- ED50 (Mus musculus [11]): inactive
- LD50 [4]: 700 mg/kg
- Log k' [5]: 0.56
- ED50 (Mus musculus [8]): inactive
- Mouse behavior activity (Mus musculus [9]): Depressant - weak

Structure (SMILES): COC(=O)NC1=NC(c2cccc(OC)c2)CN1C (configuration not stated)
- Mouse behavior activity (Mus musculus [1]): Depressant
- HYPO (Mus musculus [10]): >20 mg/kg
- ED50 (Mus musculus [3]): 128 mg/kg
- LD50 [4]: 250 mg/kg
- Log k' [5]: 0.18
- Loss of righting reflex (Mus musculus [6]): 144 mg/kg
- Loss of righting reflex (Mus musculus [7]): 100 mg/kg

Structure (SMILES): CCOC(=O)NC1=NC(c2ccccc2Cl)CN1C (configuration not stated)
- Mouse behavior activity (Mus musculus [1]): Depressant
- HYPO (Mus musculus [10]): <0.5 mg/kg
- Reserpine hypothermia (Mus musculus [12]): 0.15 mg/kg
- ED50 (Mus musculus [3]): 28 mg/kg
- LD50 [4]: 200 mg/kg
- Log k' [5]: 0.82
- IC50 (Rattus norvegicus [13]): 150 µM
- ED50 (Mus musculus [14]): 34 mg/kg
- Loss of righting reflex (Mus musculus [6]): 64 mg/kg
- Loss of righting reflex (Mus musculus [7]): 30 mg/kg
- IC50 (Rattus norvegicus [15]): 30 µM

- Log k' [5]: 0.95
Structure (SMILES): CC(C)OC(=O)NC1=NC(c2cccc(Cl)c2)CN1 (configuration not stated)
- ED50 (Mus musculus [3]): 79 mg/kg

Structure (SMILES): CCOC(=O)NC1=NC(c2ccc(F)cc2)CN1C (configuration not stated)
- HYPO (Mus musculus [10]): <0.5 mg/kg
- ED50 (Mus musculus [3]): 100 mg/kg
- LD50 [4]: 200 mg/kg
- Log k' [5]: 0.48
- Mouse behavior activity (Mus musculus [16]): Stimulant-Depressant

Structure (SMILES): COC(=O)NC1=NC(c2ccccc2-c2ccccc2)CN1 (configuration not stated)
- Mouse behavior activity (Mus musculus [1]): Depressant
- HYPO (Mus musculus [10]): >20 mg/kg
- LD50 [4]: 200 mg/kg
- Log k' [5]: 1.06
- Loss of righting reflex (Mus musculus [7]): 70 mg/kg

Structure (SMILES): COC(=O)NC1=NC(c2cccc(Cl)c2)CN1C (configuration not stated)
- Mouse behavior activity (Mus musculus [1]): Depressant
- ED50 (Mus musculus [3]): 100 mg/kg
- LD50 [4]: 300 mg/kg
- Log k' [5]: 0.53
- Loss of righting reflex (Mus musculus [7]): 200 mg/kg

Structure (SMILES): CCOc1ccccc1C1CN=C(NC(=O)OC)N1 (configuration not stated)
- Mouse behavior activity (Mus musculus [1]): Depressant
- Loss of righting reflex (Mus musculus [17]): 125 mg/kg
- HYPO (Mus musculus [2]): inactive
- LD50 [4]: 700 mg/kg
- Log k' [5]: 0.55
- ED50 (Mus musculus [8]): inactive
- Loss of righting reflex (Mus musculus [7]): 155 mg/kg

Structure (SMILES): COC(=O)NC1=NC(c2cc(Cl)cc(Cl)c2)CN1C (configuration not stated)
- ED50 (Mus musculus [3]): 44 mg/kg

Structure (SMILES): COC(=O)NC1=NC(c2cc(F)ccc2F)CN1 (configuration not stated)
- HYPO (Mus musculus [10]): <0.5 mg/kg
- ED50 (Mus musculus [3]): 49 mg/kg
- LD50 [4]: > 300 mg/kg
- Log k' [5]: -0.08
- Mouse behavior activity (Mus musculus [9]): Depressant - weak

Structure (SMILES): COC(=O)NC1=NC(c2ccccc2F)CN1C (configuration not stated)
- ED50 (Mus musculus [11]): inactive
- ED50 (Mus musculus [3]): 74 mg/kg
- LD50 [4]: 254 mg/kg
- Log k' [5]: 0.14
- Mouse behavior activity (Mus musculus [9]): Depressant Weak

Structure (SMILES): COC(=O)NC1=NC(c2ccc3c(c2)OCO3)CN1 (configuration not stated)
- HYPO (Mus musculus [2]): inactive
- LD50 [4]: 200 mg/kg
- Log k' [5]: -0.14
- ED50 (Mus musculus [8]): inactive

Structure (SMILES): CN(C)CCC=C1c2ccccc2COc2ccccc21 [DOXEPIN]
- Mouse behavior activity (Mus musculus [1]): Depressant
- ED50 (Mus musculus [3]): 16 mg/kg
- LD50 [4]: 50 mg/kg
- Loss of righting reflex (Mus musculus [6]): 43 mg/kg
- Loss of righting reflex (Mus musculus [7]): 40 mg/kg

Structure (SMILES): COC(=O)NC1=NC(c2cccc(Cl)c2)CN1 (configuration not stated)
- ED50 (Mus musculus [3]): 48 mg/kg
- LD50 [4]: 300 mg/kg
- Log k' [5]: 0.4
- Mouse behavior activity (Mus musculus [18]): Depressant - weak

Structure (SMILES): COC(=O)NC1=NC(c2ccc(C(C)C)cc2)CN1 (configuration not stated)
- HYPO (Mus musculus [2]): inactive
- LD50 [4]: 500 mg/kg
- Log k' [5]: 0.99
- ED50 (Mus musculus [8]): inactive
- Mouse behavior activity (Mus musculus [9]): Depressant - weak

Structure (SMILES): COC(=O)NC1=NC(c2cccc(OC)c2)CN1 (configuration not stated)
- Mouse behavior activity (Mus musculus [1]): Depressant
- Loss of righting reflex (Mus musculus [17]): 197 mg/kg
- HYPO (Mus musculus [2]): inactive
- LD50 [4]: 700 mg/kg
- Log k' [5]: -0.07
- ED50 (Mus musculus [8]): inactive
- Loss of righting reflex (Mus musculus [7]): 182 mg/kg

Structure (SMILES): CC(C)COC(=O)NC1=NC(c2ccccc2)CN1C (configuration not stated)
- Mouse behavior activity (Mus musculus [1]): Depressant
- HYPO (Mus musculus [10]): >20 mg/kg
- ED50 (Mus musculus [3]): 70 mg/kg
- LD50 [4]: 247 mg/kg
- Log k' [5]: 1.15
- Loss of righting reflex (Mus musculus [6]): 76 mg/kg
- Loss of righting reflex (Mus musculus [7]): 41 mg/kg
